Format in all cases: protein-complex assay
For assay [1], the target named is T1, GABA-A receptor; alpha-5/beta-3/gamma-2 (Homo sapiens, UniProt P18507+P28472+P31644).
T1 sequence (P18507 whole entry): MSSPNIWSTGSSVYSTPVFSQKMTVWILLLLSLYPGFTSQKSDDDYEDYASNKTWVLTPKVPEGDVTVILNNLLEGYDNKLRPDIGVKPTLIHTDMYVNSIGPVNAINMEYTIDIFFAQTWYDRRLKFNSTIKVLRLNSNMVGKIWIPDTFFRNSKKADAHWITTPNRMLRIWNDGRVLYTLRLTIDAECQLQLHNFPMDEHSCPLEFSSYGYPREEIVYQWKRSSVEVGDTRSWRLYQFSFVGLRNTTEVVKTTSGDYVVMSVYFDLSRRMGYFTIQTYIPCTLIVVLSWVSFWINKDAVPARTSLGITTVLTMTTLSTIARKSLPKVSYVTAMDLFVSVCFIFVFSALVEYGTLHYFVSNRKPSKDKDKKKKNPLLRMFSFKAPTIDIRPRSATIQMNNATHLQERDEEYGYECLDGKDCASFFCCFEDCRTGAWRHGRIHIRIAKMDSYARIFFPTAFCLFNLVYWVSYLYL
T1 sequence (P28472 whole entry): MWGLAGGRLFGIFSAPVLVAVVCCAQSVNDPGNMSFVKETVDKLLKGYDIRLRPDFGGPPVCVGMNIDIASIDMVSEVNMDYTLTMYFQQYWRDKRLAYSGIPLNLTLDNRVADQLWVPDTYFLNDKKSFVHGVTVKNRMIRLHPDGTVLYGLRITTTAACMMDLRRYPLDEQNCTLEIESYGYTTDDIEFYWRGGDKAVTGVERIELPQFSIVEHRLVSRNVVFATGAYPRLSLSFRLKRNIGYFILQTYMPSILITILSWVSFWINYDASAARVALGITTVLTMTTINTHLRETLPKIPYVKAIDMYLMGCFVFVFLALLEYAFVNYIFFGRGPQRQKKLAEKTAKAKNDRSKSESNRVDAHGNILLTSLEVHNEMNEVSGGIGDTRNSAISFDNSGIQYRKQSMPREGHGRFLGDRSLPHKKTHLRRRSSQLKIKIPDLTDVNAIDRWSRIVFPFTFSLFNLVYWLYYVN
T1 sequence (P31644 whole entry): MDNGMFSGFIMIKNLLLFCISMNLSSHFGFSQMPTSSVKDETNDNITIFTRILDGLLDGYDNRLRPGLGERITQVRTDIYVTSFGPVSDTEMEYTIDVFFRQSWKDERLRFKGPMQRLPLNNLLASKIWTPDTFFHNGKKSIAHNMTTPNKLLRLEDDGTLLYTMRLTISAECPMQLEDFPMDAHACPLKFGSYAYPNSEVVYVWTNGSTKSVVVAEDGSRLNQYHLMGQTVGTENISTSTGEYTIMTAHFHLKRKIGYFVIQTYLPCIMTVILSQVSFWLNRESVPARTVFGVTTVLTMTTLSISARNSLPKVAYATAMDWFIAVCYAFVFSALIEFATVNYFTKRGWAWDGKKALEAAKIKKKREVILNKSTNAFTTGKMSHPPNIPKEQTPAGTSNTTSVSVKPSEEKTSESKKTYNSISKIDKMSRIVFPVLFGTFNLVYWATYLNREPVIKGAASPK
The assay can be described thus: Binding affinity for human recombinant gamma-aminobutyric-acid (GABA) A receptor alpha-5-beta-3-gamma-2.

For assay [2], the target named is T2, GABA-A receptor; alpha-3/beta-3/gamma-2 (Homo sapiens, UniProt P18507+P28472+P34903).
T2 sequence (P18507 whole entry): T1 sequence (P18507 whole entry)
T2 sequence (P28472 whole entry): T1 sequence (P28472 whole entry)
T2 sequence (P34903 whole entry): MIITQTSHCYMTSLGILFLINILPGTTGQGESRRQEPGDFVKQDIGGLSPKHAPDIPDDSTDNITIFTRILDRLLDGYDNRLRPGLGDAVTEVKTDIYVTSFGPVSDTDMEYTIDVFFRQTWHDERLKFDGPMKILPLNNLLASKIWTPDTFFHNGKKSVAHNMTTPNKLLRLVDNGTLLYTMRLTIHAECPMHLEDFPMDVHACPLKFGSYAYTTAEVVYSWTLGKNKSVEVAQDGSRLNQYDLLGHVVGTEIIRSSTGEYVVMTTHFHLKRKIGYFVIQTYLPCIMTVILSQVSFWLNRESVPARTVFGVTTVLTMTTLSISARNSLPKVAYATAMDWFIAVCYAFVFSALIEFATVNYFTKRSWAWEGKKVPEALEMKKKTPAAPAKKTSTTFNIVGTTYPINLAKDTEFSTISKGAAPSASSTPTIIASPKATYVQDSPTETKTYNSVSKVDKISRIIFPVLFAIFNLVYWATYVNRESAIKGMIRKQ
The assay can be described thus: Binding affinity for human recombinant gamma-aminobutyric-acid (GABA) A receptor alpha-3-beta-3-gamma-2.

For assay [3], the target named is T3, GABA-A receptor; alpha-2/beta-3/gamma-2 (Homo sapiens, UniProt P18507+P28472+P47869).
T3 sequence (P18507 whole entry): T1 sequence (P18507 whole entry)
T3 sequence (P28472 whole entry): T1 sequence (P28472 whole entry)
T3 sequence (P47869 whole entry): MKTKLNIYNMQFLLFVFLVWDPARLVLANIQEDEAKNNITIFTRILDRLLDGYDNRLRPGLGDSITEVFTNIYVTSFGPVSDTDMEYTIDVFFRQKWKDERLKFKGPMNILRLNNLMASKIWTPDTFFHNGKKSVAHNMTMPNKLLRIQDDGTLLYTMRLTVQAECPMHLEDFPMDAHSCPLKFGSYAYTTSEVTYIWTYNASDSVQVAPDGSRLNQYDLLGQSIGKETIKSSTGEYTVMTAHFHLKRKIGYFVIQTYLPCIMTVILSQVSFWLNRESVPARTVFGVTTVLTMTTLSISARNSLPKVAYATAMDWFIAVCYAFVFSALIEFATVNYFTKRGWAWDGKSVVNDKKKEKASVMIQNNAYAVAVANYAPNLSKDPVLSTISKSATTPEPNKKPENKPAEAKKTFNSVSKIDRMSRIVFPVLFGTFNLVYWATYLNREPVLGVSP
The assay can be described thus: Binding affinity to human recombinant gamma-aminobutyric-acid (GABA) A receptor alpha-2-beta-3-gamma-2.

Assay [4] concerns the target GABA-A receptor; alpha-6/beta-3/gamma-2 (Homo sapiens, UniProt P18507+P28472+Q16445). The assay can be described thus: Binding affinity for human recombinant gamma-aminobutyric-acid (GABA) A receptor alpha-6-beta-3-gamma-2. The essentials:
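Ltk⁻ cells expressing human α6β3γ2 were harvested by scraping into PBS, centrifuged at 3000g and resuspended in 10 mM KH₂PO₄/100 mM KCl (pH 7.4). Incubation was 1 h at 4 °C with filter harvest and scintillation counting.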

The target in assay [5] is T4, GABA-A receptor; alpha-1/beta-3/gamma-2 (Homo sapiens, UniProt P14867+P18507+P28472).
T4 sequence (P14867 whole entry): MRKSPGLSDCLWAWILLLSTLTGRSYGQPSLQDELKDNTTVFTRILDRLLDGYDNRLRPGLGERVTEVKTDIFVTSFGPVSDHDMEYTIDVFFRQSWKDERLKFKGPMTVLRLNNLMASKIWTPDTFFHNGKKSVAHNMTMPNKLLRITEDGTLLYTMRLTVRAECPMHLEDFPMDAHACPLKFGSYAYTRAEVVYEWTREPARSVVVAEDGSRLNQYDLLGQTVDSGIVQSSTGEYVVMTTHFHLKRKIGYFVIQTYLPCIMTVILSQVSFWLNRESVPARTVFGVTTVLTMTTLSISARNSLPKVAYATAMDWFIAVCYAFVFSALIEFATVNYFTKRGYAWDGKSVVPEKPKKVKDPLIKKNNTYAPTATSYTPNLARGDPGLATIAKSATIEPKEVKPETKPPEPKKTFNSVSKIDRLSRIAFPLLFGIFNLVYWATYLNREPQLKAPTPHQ
T4 sequence (P18507 whole entry): T1 sequence (P18507 whole entry)
T4 sequence (P28472 whole entry): T1 sequence (P28472 whole entry)
The assay can be described thus: Binding affinity for human recombinant gamma-aminobutyric-acid (GABA) A receptor alpha-1-beta-3-gamma-2.

Chain of GABA-A receptor; alpha-6/beta-3/gamma-2 (Q16445 whole entry, one chain of several): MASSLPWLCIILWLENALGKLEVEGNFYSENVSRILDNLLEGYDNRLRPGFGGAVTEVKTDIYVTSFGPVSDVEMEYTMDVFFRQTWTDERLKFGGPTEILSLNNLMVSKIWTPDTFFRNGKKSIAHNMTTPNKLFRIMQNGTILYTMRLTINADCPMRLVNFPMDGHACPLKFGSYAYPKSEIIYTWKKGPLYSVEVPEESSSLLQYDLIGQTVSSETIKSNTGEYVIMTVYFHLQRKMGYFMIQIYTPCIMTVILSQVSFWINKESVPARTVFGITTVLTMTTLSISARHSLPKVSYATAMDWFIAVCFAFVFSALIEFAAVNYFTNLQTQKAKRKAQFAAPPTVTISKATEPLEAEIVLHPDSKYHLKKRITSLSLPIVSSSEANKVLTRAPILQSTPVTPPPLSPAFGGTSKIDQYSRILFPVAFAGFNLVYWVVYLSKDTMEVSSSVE

As for `O=c1c2c[nH]c3ccc(Br)cc3c-2nn1-c1ccccc1`, the Ki (commonly the equilibrium dissociation constant of an inhibitor or competing ligand from its target) amounted to 0.12 nM in assay [1]; 0.05 nM in assay [2]; 0.08 nM in assay [3]; 4 nM in assay [4]; 0.06 nM in assay [5].
On to `COc1ccc2ncc3c(=O)n(-c4ccccc4)[nH]c3c2c1`, for which the Ki in assay [1] was 0.2 nM; in assay [2], 0.09 nM; in assay [3], 0.1 nM; in assay [4], greater than 10 nM; in assay [5] it was 0.11 nM.
As for `O=c1c2cnc3ccc(Cl)cc3c2[nH]n1-c1ccccc1`, the Ki in assay [1] came out at 0.44 nM; in assay [2] it was 0.12 nM; in assay [3] it was 0.17 nM; in assay [4], 17.3 nM; in assay [5], 0.23 nM.
With `CCCC(=O)c1cc2c(cn1)[nH]c1ccccc12`, the Ki in assay [1] was 995 nM; in assay [2] it was 21 nM; in assay [3], 16 nM; in assay [4] it was greater than 3000 nM; in assay [5] it was 2.1 nM.
Take `CN1C(=O)CN=C(c2ccsc2)c2cc(Cl)ccc21`: the Ki in assay [1], in assay [2], in assay [3], in assay [4] and in assay [5] was greater than 300 nM in each case.
Consider `c1ccc(COc2ccc3c(c2)[nH]c2c3ncc3[nH]c4ccccc4c32)cc1`, for which the Ki was greater than 10000 nM in assay [1]; 3000 nM in assay [2]; 3000 nM in assay [3]; greater than 10000 nM in assay [4]; 432 nM in assay [5].
Take `Clc1ccc2c(c1)[nH]c1c2ncc2[nH]c3ccccc3c21`: the Ki was 210 nM in assay [1]; 24.4 nM in assay [2]; 12.2 nM in assay [3]; greater than 10000 nM in assay [4]; 3.9 nM in assay [5].
Regarding `CCc1c(C(=O)NN)[nH]cc2nc3cc(OC)c(OC)cc3c1-2`, the Ki in assay [1] was 91.5 nM; in assay [2] it was 570 nM; in assay [3], greater than 1000 nM; in assay [4] it was greater than 3000 nM; in assay [5], 896 nM.
For `COc1ccc2c(c1)ncc1c(=O)n(-c3ccccc3)[nH]c12`, in that order: 0.84 nM, 1.26 nM, 1.31 nM, 2.03 nM and 1.34 nM.
As for `CCOC(=O)c1[nH]cc2nc3ccc(OC)cc3c-2c1CC`, the inhibitory constant (Ki) was 1 nM in assay [1]; 2.8 nM in assay [2]; 2.9 nM in assay [3]; greater than 1000 nM in assay [4]; 1.6 nM in assay [5].
Turning to `CCOC(=O)c1cc2c3cc(OCc4ccccc4)ccc3nc-2c[nH]1`, the Ki in assay [1] was 271 nM; in assay [2], 284 nM; in assay [3], 169 nM; in assay [4] it was greater than 10000 nM; in assay [5], 7.2 nM.
For the compound `Fc1ccc2c(c1)[nH]c1c3c4ccccc4nc-3c[nH]c12`, the Ki in assay [1] is 260 nM; in assay [2], 18.4 nM; in assay [3], 10.4 nM; in assay [4] it was greater than 10000 nM; in assay [5], 5.1 nM.
In the case of `c1ccc2c(c1)[nH]c1cnc3c4ccncc4[nH]c3c12`, the Ki in assay [1] is 240 nM; in assay [2] it was 30.5 nM; in assay [3] it was 23.8 nM; in assay [4] it was greater than 10000 nM; in assay [5], 3 nM.
As for `CCCOc1ccc2[nH]c3cnc(C(=O)NN)c(COC)c3c2c1`, the Ki is 108 nM in assay [1]; 400 nM in assay [2]; 422 nM in assay [3]; greater than 300 nM in assay [4]; 46 nM in assay [5].
Regarding `COc1ccc2c(c1)[nH]c1c2ncc2[nH]c3ccccc3c21`, the Ki was 225 nM in assay [1]; 11 nM in assay [2]; 11.7 nM in assay [3]; greater than 10000 nM in assay [4]; 3.4 nM in assay [5].
For `O=c1c2cnc3ccccc3c2[nH]n1-c1ccc(Br)cc1`, in that order: 1.3 nM, 0.25 nM, 0.21 nM, 40 nM and 0.18 nM.
Turning to `CC(C)c1nc(-c2ncn3c2CN(C)C(=O)c2c(Cl)cccc2-3)no1`, the Ki in assay [1] turned out to be 1.54 nM; in assay [2], 1.16 nM; in assay [3], 2.08 nM; in assay [4], 227 nM; in assay [5] it was 0.4 nM.
On to `CCCOc1ccc2c(c1)c1c(COC)c(C(=O)OCC)ncc1n2C`, for which the Ki in assay [1] was 161 nM; in assay [2], 164 nM; in assay [3] it was 105 nM; in assay [4], greater than 10000 nM; in assay [5], 25.6 nM.
For `CC(C)(C)OC(=O)c1ncn2c1[C@@H]1CCCN1C(=O)c1c(Br)cccc1-2` [BRETAZENIL], in that order: 0.5 nM, 0.2 nM, 0.64 nM, 12.7 nM and 0.35 nM.
As for `O=[N+]([O-])c1ccc2[nH]c3c[nH]c4c5ccccc5nc-4c3c2c1`, the Ki in assay [1] was 1560 nM; in assay [2], 532 nM; in assay [3] it was 500 nM; in assay [4], greater than 10000 nM; in assay [5] it was 244 nM.
As to `COC(=O)c1cc2c3cc(NCc4ccc5ccccc5c4)ccc3nc-2c[nH]1`, the Ki was 814 nM in assay [1]; 271 nM in assay [2]; 205 nM in assay [3]; greater than 10000 nM in assay [4]; 30.7 nM in assay [5].

The values are drawn from ChEMBL document CHEMBL1132940, “Pharmacophore/receptor models for GABA(A)/BzR subtypes (alpha1beta3gamma2, alpha5beta3gamma2, and alpha6beta3gamma2) via a comprehensive ligand-mapping approach” (J Med Chem, 2000).
